Several values for one entry are separate records, joined by “and”; a condition that tells them apart may be missing. Equal values may be shown once. Read-outs that look alike come from different tables or passages of the source.
Experiments:
PKC = experiment: Effect of PKC inhibition on CCK- and TPA-stimulated pY416 Yes phosphorylation; type: cell-based, rat
How it was run: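 Rat acini were pretreated with the PKC inhibitor GF109203X (5 µM) during preincubation, then incubated with 100 nM CCK (1 min) or 1 µM TPA (2.5 min) at 37 °C. Lysates were immunoprecipitated with anti-Yes and blotted for pY416 Src family and total Yes, quantified by densitometry. Results are expressed as % of control, mean ± S.E., n=4.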

Yes kinase [1] = type: cell-based, rat; settings: for Yes pY416 phosphorylation, time course, 1 min: 1 min incubation; for tmax (Yes pY416 phosphorylation) / t1/2 (Yes pY416 phosphorylation): CCK (100 nM) or TPA (1 µM)
How it was run: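 Collagenase-dispersed rat acini were preincubated 2 h at 37 °C, then incubated with CCK (100 nM) or TPA (1 µM) for times up to 15 min. Yes was immunoprecipitated (4 µg anti-Yes, protein G, overnight 4 °C), then blotted for pY416 and total Yes and read by densitometry. Values are % of zero-time control, mean ± S.E., n=7, with t1/2 from curve fitting.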

Yes kinase [2] = type: cell-based, rat; settings: for association of Yes with p125FAK, PYK2, PI3K, PKD, p130Cas, Shc and PKCδ (Co-IP) / association of Yes with Raf, Cbl or ERK1/2 (Co-IP): CCK 100 nM 2.5 min or TPA 1 µM 5 min; for association of Yes with p125FAK, PYK2, PI3K, PKD, p130Cas, Shc and PKCδ (Co-IP): 8 experiments; for association between Yes and PI3K / association of Yes with autophosphorylated forms pY397 p125FAK and pY402 PYK2: CCK or TPA; for direct association of Raf, Cbl or ERK1/2 with Yes, reverse Co-IP: Cbl or ERK1/2 antibodies, detection with Yes antibodies; for association of Yes with Cbl or Erk 1/2 (Co-IP), discussion / association of Yes with focal adhesion kinases, PKCδ, Shc, p130Cas, PI3K, PTEN and PKD (Co-IP): TPA and CCK, physiological and supramaximal concentrations
Lyn [3] = settings: pancreatic acini; cited from earlier work
PKC-δ and Src = settings: PC-12 cells and parotid cells; cited from earlier work
[4] = tested on: endoplasmic reticulum Ca^2+-ATPase; experiment: Effect of Ca2+ depletion on CCK- and TPA-stimulated pY416 Yes phosphorylation; type: cell-based, rat; settings: for inhibition of TPA-/CCK-stimulated Yes activation (thapsigargin, words): TPA and CCK as stimulants
[5] = tested on: [Ca^2+i] increase stimulated by CCK; settings: thapsigargin, calcium-free medium; cited from earlier work
Lyn [6] = settings: cited from earlier work
Yes kinase [7] = type: cell-based, rat
How it was run: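 Rat pancreatic acini were prepared by collagenase digestion, preincubated 2 h at 37 °C in HEPES buffer (pH 7.45), then exposed to graded concentrations of CCK or CCK-JMV at 37 °C. Yes was immunoprecipitated from lysates and immunoblotted for pY416 Src family, with total Yes as loading control, and quantified by densitometry.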

Yes = settings: cited from earlier work; for activation of Yes by EGF and PDGF: hepatocytes and fibroblasts
SFK = settings: cited from earlier work
Fyn = settings: cited from earlier work
Src = settings: cited from earlier work
Hck = settings: endothelial cells; cited from earlier work
adenylate cyclase = settings: cited from earlier work; for activation of PLC cascades or adenylate cyclase: pancreatic acinar cell; for adenylate cyclase activation: rat pancreatic acini
Akt = experiment: pS473 Akt phosphorylation by pancreatic growth factors; type: cell-based; settings: rat pancreatic acini; data not shown
cSrc = settings: murine fibroblasts; cited from earlier work
CCK2 receptors = experiment: CCK2 receptor ligands: pY416 Yes phosphorylation in rat pancreatic acini; type: cell-based; settings: gastrin 10 nM, 1 min
[8] = from CCK-JMV partial stimulation

CN(C)CCCn1cc(C2=C(c3c[nH]c4ccccc34)C(=O)NC2=O)c2ccccc21 [GF109203X]
decrease in CCK-stimulated activation of Yes by PKC inhibitor (PKC; GF109203X + CCK): 80%
inhibition of TPA-/CCK-stimulated Yes activation (PKC inhibitor, words) (PKC; TPA and CCK as stimulants): inhibit TPA−/CCK-stimulated Yes

CCCCCCCCCCCCCC(=O)O[C@@H]1[C@@H](C)[C@@]2(O)[C@@H](C=C(CO)C[C@]3(O)C(=O)C(C)=C[C@@H]23)[C@@H]2C(C)(C)[C@]12OC(C)=O [TPA, 12-O-tetradecanoylphorbol-13-acetate]
Yes pY416 phosphorylation, time course, 1 min (Yes kinase [1]; means±S.E., 7 experiments): 153±25 % of control
tmax (Yes pY416 phosphorylation) (Yes kinase [1]; 7 experiments): 2.49±0.29 min
t1/2 (Yes pY416 phosphorylation) (Yes kinase [1]; means±S.E., 7 experiments): 1.25±0.24 min
Yes pY416 phosphorylation, time course, 2.5 min (Yes kinase [1]; TPA, 2.5 min, means±S.E., 7 experiments, p<0.05): 266±47 % of control
duration of increased Yes pY416 phosphorylation (Yes kinase [1]; sustained increase): 15 min
association of Yes with p125FAK, PYK2, PI3K, PKD, p130Cas, Shc and PKCδ (Co-IP) (Yes kinase [2]): produced an increase in the association of Yes
association of Yes with Raf, Cbl or ERK1/2 (Co-IP) (Yes kinase [2]; data not shown): not with Raf, Cbl or ERK1/2
association between Yes and PI3K (Yes kinase [2]): stimulated an association between Yes and PI3K
association of Yes with autophosphorylated forms pY397 p125FAK and pY402 PYK2 (Yes kinase [2]): stimulates an association of Yes with each of their specific autophosphorylated forms
direct association of Raf, Cbl or ERK1/2 with Yes, reverse Co-IP (Yes kinase [2]): did not obtained any stimulated direct association with Yes
association of Yes with Cbl or Erk 1/2 (Co-IP), discussion (Yes kinase [2]): not with Cbl or Erk 1/2
association of Yes with focal adhesion kinases, PKCδ, Shc, p130Cas, PI3K, PTEN and PKD (Co-IP) (Yes kinase [2]): stimulate the association of Yes
association of Lyn with PKC-δ, Shc, p125FAK and Pyk-2 (Lyn [3]): stimulated its association with PKC-δ, Shc, p125FAK and Pyk-2
association of PKC-δ and Src (PKC-δ and Src): neither TPA nor carbachol stimulated the association of PKC-δ and Src

C/C=C(/C)C(=O)O[C@H]1C(C)=C2[C@H]([C@@H]1OC(=O)CCCCCCC)[C@@](C)(OC(C)=O)C[C@H](OC(=O)CCC)[C@@]1(O)[C@H]2OC(=O)[C@@]1(C)O [Thapsigargin]
inhibition of TPA-/CCK-stimulated Yes activation (thapsigargin, words) [4]: inhibit TPA−/CCK-stimulated Yes
inhibition of TPA-/CCK-stimulated Yes activation (thapsigargin, words) ([4]; listed as thapsigargin): did not completely inhibit CCK-stimulated Yes activation
reduction of CCK-stimulated Yes activation by thapsigargin (Ca2+ depletion) ([4]; thapsigargin, calcium-depleting conditions, + CCK): 71%
inhibition of CCK-stimulated [Ca2+]i increase [5]: completely inhibit

C[N+](C)(C)CCOC(N)=O [carbachol]
Lyn activation in pancreatic acinar cells (Lyn [6]): activated
association of PKC-δ and Src (PKC-δ and Src): neither TPA nor carbachol stimulated the association of PKC-δ and Src

COOH-terminal octapeptide of cholecystokinin [CCK]
maximal stimulation of Y416 phosphorylation of Yes (Yes kinase [7]; CCK 100 nM, means±S.E., 5 experiments): 280±16 % of control
lowest concentration with detectable increase in Y416 phosphorylation of Yes (Yes kinase [7]; CCK dose-response): 10 pM
share of CCK stimulation of Yes mediated by high affinity CCK1 receptor state (Yes kinase [7]; [8]): 64%
share of CCK stimulation of Yes mediated by low affinity CCK1 receptor state (Yes kinase [7]; [8]): 36%
Yes pY416 phosphorylation, time course, 1 min (Yes kinase [1]; means±S.E., 7 experiments): 310±43 % of control
tmax (Yes pY416 phosphorylation) (Yes kinase [1]; 7 experiments): 1 min and 0.98±0.14 min
t1/2 (Yes pY416 phosphorylation) (Yes kinase [1]; means±S.E., 7 experiments): 0.309±0.042 min and 0.31±0.04 min
Yes pY416 phosphorylation, time course, 30 s (Yes kinase [1]; CCK, 30-second incubation, means±S.E., 7 experiments, p<0.05): 278±27 % of control
association of Yes with p125FAK (Co-IP), low CCK (Yes kinase [2]; CCK 100 pM and 0.1 nM, 2.5 min): not with ^p125FAK
association of Yes with Raf, Cbl or ERK1/2 (Co-IP), low CCK (Yes kinase [2]; CCK 100 pM and 0.1 nM, data not shown): with Raf, Cbl or ERK1/2 (data not shown)
association of Yes with p125FAK, PYK2, PI3K, PKD, p130Cas, Shc and PKCδ (Co-IP) (Yes kinase [2]): produced an increase in the association of Yes
association of Yes with Raf, Cbl or ERK1/2 (Co-IP) (Yes kinase [2]; data not shown): not with Raf, Cbl or ERK1/2
association between Yes and PI3K (Yes kinase [2]): stimulated an association between Yes and PI3K
association of Yes with autophosphorylated forms pY397 p125FAK and pY402 PYK2 (Yes kinase [2]): stimulates an association of Yes with each of their specific autophosphorylated forms
direct association of Raf, Cbl or ERK1/2 with Yes, reverse Co-IP (Yes kinase [2]): did not obtained any stimulated direct association with Yes
association of Yes with Cbl or Erk 1/2 (Co-IP), discussion (Yes kinase [2]): not with Cbl or Erk 1/2
association of Yes with focal adhesion kinases, PKCδ, Shc, p130Cas, PI3K, PTEN and PKD (Co-IP) (Yes kinase [2]): stimulate the association of Yes
Lyn activation in pancreatic acinar cells (Lyn [6]): activated
activation of Yes through CCK2 receptors (Yes; rat pancreatic acinar cell line AR42J): activate Yes through CCK2 receptors
association of Lyn with PKC-δ, Shc, p125FAK and Pyk-2 (Lyn [3]): stimulated its association with PKC-δ, Shc, p125FAK and Pyk-2

Endothelin-1: interacts with ET-1 and ET-3 receptors in the pancreatic acinar cell
Lyn activation in pancreatic acinar cells (Lyn [6]): weakly stimulated
SFK activation by endothelin (SFK; different cells): activates SFKs in different cells
Fyn activation by endothelin (Fyn; endothelial cells): activated the SFK Fyn
Src inhibition by endothelin (Src; endothelial cells): inhibited
Yes activity with endothelin (Yes; endothelial cells): unaltered
Hck inhibition by endothelin (Hck): inhibited
activation of PLC cascades or adenylate cyclase (adenylate cyclase): does not activate PLC cascades nor activate adenylate cyclase
activation of PLC cascades or adenylate cyclase (adenylate cyclase; listed as endothelin): does not stimulate phospholipase C or adenylate cyclase

Epidermal growth factor (NSNTGCPPSYDGYCLNGGVCMYVESVDRYVCNCVIGYIGERCQHRDLRWWKLR; UniProt P07522 974-1026, looked up) [EGF]
pS473 Akt phosphorylation (Akt): stimulated pS473 Akt phosphorylation
cSrc activation (cSrc): activate the SFK, cSrc
activation of Yes by EGF and PDGF (Yes): stimulated activation of Yes

Gastrin
pY416 Yes phosphorylation by gastrin (CCK2 receptors): did not produce any increase in pY416 Yes phosphorylation

Secretin: activates adenylate cyclase in rat pancreatic acini
Lyn activation in pancreatic acinar cells (Lyn [6]): weakly stimulated
SFK activation by secretin (SFK; other studies): activated the SFKs
adenylate cyclase activation (adenylate cyclase): activates adenylate cyclase

basic fibroblast growth factor [bFGF]
pS473 Akt phosphorylation (Akt): stimulated pS473 Akt phosphorylation
SFK activation in pancreatic acinar cells (SFK; bFGF, pancreatic acinar cells): not activate SFK
cSrc activation (cSrc): activate the SFK, cSrc

bombesin
Lyn activation in pancreatic acinar cells (Lyn [6]): activated

insulin-like growth factor 1 [IGF-1]
pS473 Akt phosphorylation (Akt): stimulated pS473 Akt phosphorylation
Src activation by IGF (Src; differentiating preadipocytes): stimulates Src activation

insulin: pancreatic growth factor
pS473 Akt phosphorylation (Akt): stimulated pS473 Akt phosphorylation
SFK activation by insulin (SFK; skeletal muscle cells): stimulates SFK activation
Fyn activation by insulin (Fyn; ovarian cells): stimulates Fyn activation

platelet-derived growth factor [PDGF]
pS473 Akt phosphorylation (Akt): stimulated pS473 Akt phosphorylation
cSrc activation (cSrc): activate the SFK, cSrc
activation of Yes by EGF and PDGF (Yes): stimulated activation of Yes

vasoactive intestinal peptide [VIP]
adenylate cyclase activation (adenylate cyclase): activates adenylate cyclase
